In ChEMBL document CHEMBL2321668, “Aromatic bis-N-hydroxyguanidinium derivatives: synthesis, biophysical, and biochemical evaluations” (J Med Chem, 2013):
Where a name gives a salt, the structure may show the parent alone. Active and inactive are the calls of the source. The rule behind the calls is not given here.

Legend:
Salmonidae = experiment: Binding affinity to salmon sperm DNA assessed as change in melting temperature at 15 uM by thermal denaturation assay
DNA = experiment: Binding affinity to calf thymus DNA assessed as change in melting temperature; assay type: nucleic-acid assay; settings: Bos taurus
HL-60 [1] = experiment: Cytotoxicity against human HL60 cells assessed as reduction in cell viability at 100 uM after 72 hrs by Alamar blue assay; assay type: functional, cell-based
In short: (§1)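 HL-60 cells in log phase, 4 × 10^4 cells/well in RPMI/10% FBS, were treated with a 1:100 dilution of aqueous stocks (1% ddH2O vehicle), final 1–100 μM, for 72 h at 37 °C. AlamarBlue was added for 4.5 h in the dark and fluorescence read at 544/590 nm. Viability is blank-corrected and given as % of vehicle. IC50 comes from sigmoidal dose–response fits. Triplicate wells, at least three experiments.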

HL-60 [2] = experiment: Cytotoxicity against human HL60 cells assessed as reduction in cell viability after 72 hrs by Alamar blue assay; assay type: functional, cell-based; settings: HL-60, 72 h; in short: as §1
HL-60 [3] = experiment: Cell cycle arrest in human HL60 cells assessed as accumulation at G2/M phase at 50 uM after 48 hrs by flow cytometric analysis (reference value: 11.35 +/- 1.05%); assay type: functional
HL-60 [4] = experiment: Cell cycle arrest in human HL60 cells assessed as accumulation at G2/M phase at 50 uM by flow cytometric analysis; assay type: functional, cell-based; settings: TDE = time-dependent effect
HL-60 [5] = experiment: Cell cycle arrest in human HL60 cells assessed as accumulation at Gn phase at 50 uM by flow cytometric analysis; assay type: functional, cell-based; settings: TDE = time-dependent effect
HL-60 [6] = experiment: Cell cycle arrest in human HL60 cells assessed as accumulation at preG1 phase at 50 uM after 72 hrs by flow cytometric analysis (reference value: 2.21 +/- 0.57%); assay type: functional
HL-60 [7] = experiment: Cell cycle arrest in human HL60 cells assessed as accumulation at S phase at 50 uM after 24 hrs by flow cytometric analysis (reference value: 24.46 +/- 1.15%); assay type: functional
HL-60 [8] = experiment: Cell cycle arrest in human HL60 cells assessed as accumulation at G2/M phase at 50 uM after 72 hrs by flow cytometric analysis (reference value: 10.53 +/- 0.81%); assay type: functional
HL-60 [9] = experiment: Cell cycle arrest in human HL60 cells assessed as accumulation at preG1 phase at 50 uM after 48 hrs by flow cytometric analysis (reference value: 1.41 +/- 0.32%); assay type: functional
[10] = Cytotoxicity against human Kelly cells assessed as reduction in cell viability 100 uM after 72 hrs by Alamar blue assay; assay type: functional
In short: (§2)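 Kelly neuroblastoma cells in RPMI/10% FBS, 6000/well, were preincubated 24 h, then given a 1:100 dilution of aqueous stocks (1% ddH2O vehicle) for 72 h at 37 °C. AlamarBlue was added for 4.5 h in the dark and fluorescence read at 544/590 nm. Viability is blank-corrected and given as % of vehicle. IC50 comes from a sigmoidal fit. Triplicate wells, at least three experiments.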

MCF7 [11] = experiment: Cytotoxicity against human MCF7 cells assessed as reduction in cell viability after 72 hrs by Alamar blue assay; assay type: functional, cell-based; settings: MCF7, 72 h
In short: (§3)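 MCF-7 cells in MEM/10% FBS with nonessential amino acids, 10,000/well, were preincubated 24 h, then treated for 72 h at 37 °C with a 1:100 dilution of aqueous stocks (1% ddH2O vehicle). AlamarBlue was added for 4.5 h in the dark and fluorescence read at 544/590 nm. Viability is blank-corrected and given as % of vehicle. IC50 comes from a sigmoidal dose–response fit. Triplicate wells, at least three experiments.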

HL-60 [12] = experiment: Cell cycle arrest in human HL60 cells assessed as accumulation at G2/M phase at 50 uM after 24 hrs by flow cytometric analysis (reference value: 16.73 +/- 0.59%); assay type: functional
[13] = Cytotoxicity against human Kelly cells assessed as reduction in cell viability after 72 hrs by Alamar blue assay; assay type: functional, cell-based; in short: as §2
HL-60 [14] = experiment: Cell cycle arrest in human HL60 cells assessed as accumulation at Gn phase at 50 uM after 24 hrs by flow cytometric analysis (reference value: 2.96 +/- 0.79%); assay type: functional
HL-60 [15] = experiment: Cell cycle arrest in human HL60 cells assessed as accumulation at G0/G1 phase at 50 uM by flow cytometric analysis; assay type: functional, cell-based; settings: TDE = time-dependent effect
HL-60 [16] = experiment: Cell cycle arrest in human HL60 cells assessed as accumulation at G0/G1 phase at 50 uM after 48 hrs by flow cytometric analysis (reference value: 58.77 +/- 2.33%); assay type: functional
HL-60 [17] = experiment: Cell cycle arrest in human HL60 cells assessed as accumulation at S phase at 50 uM after 48 hrs by flow cytometric analysis (reference value: 24.29 +/- 1.37%); assay type: functional
HL-60 [18] = experiment: Cell cycle arrest in human HL60 cells assessed as accumulation at Gn phase at 50 uM after 48 hrs by flow cytometric analysis (reference value: 3.02 +/- 0.56%); assay type: functional
HL-60 [19] = experiment: Cell cycle arrest in human HL60 cells assessed as accumulation at Gn phase at 50 uM after 72 hrs by flow cytometric analysis (reference value: 3.43 +/- 0.48%); assay type: functional
MCF7 [20] = experiment: Cytotoxicity against human MCF7 cells assessed as reduction in cell viability at 100 uM after 72 hrs by Alamar blue assay; assay type: functional; in short: as §3
[21] = Cytotoxicity against human Kelly cells assessed as reduction in cell viability 50 uM after 72 hrs by Alamar blue assay; assay type: functional; in short: as §2
HL-60 [22] = experiment: Cell cycle arrest in human HL60 cells assessed as accumulation at preG1 phase at 50 uM after 24 hrs by flow cytometric analysis (reference value: 0.81 +/- 0.11%); assay type: functional
[23] = Cytotoxicity against human Kelly cells assessed as reduction in cell viability 30 uM after 72 hrs by Alamar blue assay; assay type: functional; in short: as §2
HL-60 [24] = experiment: Cell cycle arrest in human HL60 cells assessed as accumulation at S phase at 50 uM after 72 hrs by flow cytometric analysis (reference value: 23.58 +/- 1.38%); assay type: functional
HL-60 [25] = experiment: Cell cycle arrest in human HL60 cells assessed as accumulation at preG1 phase at 50 uM by flow cytometric analysis; assay type: functional, cell-based; settings: TDE = time-dependent effect
[26] = Cytotoxicity against human Kelly cells assessed as reduction in cell viability 40 uM after 72 hrs by Alamar blue assay; assay type: functional; in short: as §2
HL-60 [27] = experiment: Cell cycle arrest in human HL60 cells assessed as accumulation at G0/G1 phase at 50 uM after 72 hrs by flow cytometric analysis (reference value: 59.5 +/- 1.50%); assay type: functional
HL-60 [28] = experiment: Cell cycle arrest in human HL60 cells assessed as accumulation at S phase at 50 uM by flow cytometric analysis; assay type: functional, cell-based; settings: TDE = time-dependent effect
HL-60 [29] = experiment: Cell cycle arrest in human HL60 cells assessed as accumulation at G0/G1 phase at 50 uM after 24 hrs by flow cytometric analysis (reference value: 56.05 +/- 1.40%); assay type: functional
[30] = Binding affinity to poly(dA-dT)2 (unknown origin) assessed as change in melting temperature
[31] = Dissociation constant, pKa of the compound; assay type: physicochemical

N/C(=N\O)Nc1ccc(CCc2ccc(N/C(N)=N/O)cc2)cc1
ΔTm (Salmonidae): 0 °C

N=C(N)c1ccc(OCCCCCOc2ccc(C(=N)N)cc2)cc1
ΔTm (DNA): 10.7 °C

N/C(=N\O)Nc1ccc(C(=O)c2ccc(N/C(N)=N/O)cc2)cc1
Activity (HL-60 [1]): inactive | IC50 (HL-60 [2]): > 100 µM | ΔTm (Salmonidae): 0 °C

N/C(=N\O)c1ccc(OCCCCCOc2ccc(/C(N)=N/O)cc2)cc1
ΔTm (DNA): 0.2 °C

N/C(=N\O)Nc1ccc(NC(=O)c2ccc(N/C(N)=N/O)cc2)cc1
ΔTm (Salmonidae): 1 °C

Cl.N/C(=N\O)Nc1ccc(Sc2ccc(N/C(N)=N/O)cc2)cc1
Activity (HL-60 [3]): 10.78% | Activity (HL-60 [4]): tde | Activity (HL-60 [5]): tde | Activity (HL-60 [6]): 22.2% | Activity (HL-60 [7]): 25.85% | Activity (HL-60 [8]): 14.54% | Activity (HL-60 [9]): 6.44% | Activity [10]: 96.8% | IC50 (MCF7 [11]): > 100 µM | Activity (HL-60 [12]): 14.57% | IC50 [13]: 8.6 µM | Activity (HL-60 [14]): 2.35% | Activity (HL-60 [15]): tde | Activity (HL-60 [16]): 56.62% | Activity (HL-60 [17]): 21.71% | Activity (HL-60 [18]): 1.94% | Activity (HL-60 [19]): 2.1% | Activity (MCF7 [20]): 23.1% | Activity [21]: 95% | Activity (HL-60 [22]): 1.53% | Activity [23]: 79.4% | Activity (HL-60 [24]): 15.99% | Activity (HL-60 [25]): tde | Activity [26]: 93.9% | IC50 (HL-60 [2]): 46.4 µM | Activity (HL-60 [27]): 44.8% | Activity (HL-60 [28]): tde | ΔTm (Salmonidae): 1 °C | Activity (HL-60 [29]): 55.9%

Cl.N/C(=N\O)Nc1ccc(Cc2ccc(N/C(N)=N/O)cc2)cc1
IC50 (MCF7 [11]): > 100 µM | Activity (MCF7 [20]): 29.8% | IC50 (HL-60 [2]): 71.3 µM | ΔTm (Salmonidae): 0 °C

N=C(N)c1ccc(-c2ccc(-c3ccc(C(=N)N)cc3)o2)cc1 [FURAMIDINE HYDROCHLORIDE]
IC50 (MCF7 [11]): 92.8 µM | IC50 [13]: 27.4 µM | ΔTm [30]: 26.2 °C | IC50 (HL-60 [2]): 77.6 µM | pKa [31]: 10.4

Cl.N/C(=N\O)Nc1ccc(Oc2ccc(N/C(N)=N/O)cc2)cc1
Activity [10]: 95.8% | IC50 (MCF7 [11]): 45.2 µM | IC50 [13]: 12.2 µM | Activity (MCF7 [20]): 53% | Activity [21]: 89.9% | Activity [23]: 76.2% | Activity [26]: 86.4% | IC50 (HL-60 [2]): 65.5 µM | pKa [31]: 8.3 | ΔTm (Salmonidae): 1 °C
